Data taken from ChEMBL document CHEMBL1126142, “Potential antitumor agents. 64. Synthesis and antitumor evaluation of dibenzo[1,4]dioxin-1-carboxamides: a new class of weakly binding DNA-intercalating agents” (J Med Chem, 1992).
The source made the active and inactive calls. The rule behind the calls is not given here.

Columns and labels:
[1] = Lipophilicity (Rm); format: physicochemical; conditions: AMSA internal standard
Summary of the method: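 Relative lipophilicity (Rm) was determined chromatographically using 4'-(9-acridinylamino)methanesulfonanilide (AMSA) as internal standard.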

[2] = In vivo the optimal dose administered intraperitoneally to wild-type P388 murine leukemia cells; format: functional, Mus musculus
Summary of the method: (§1)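 Mice received 10^6 tumor cells intraperitoneally. After 24 h, drug was given ip as a solution in 0.1 mL 30% v/v EtOH/water on days 1, 5 and 9. The optimal dose is expressed as mg/kg per day. Groups were 6 mice, with tests in duplicate.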

P388 [3] = experiment: Inhibitory activity against mutant murine leukemia cell line P388/AMSA; format: functional, cell-based; conditions: Mus musculus
Summary of the method: (§2)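 A 96-well plate growth-inhibition assay in culture was run with full dose-response curves. IC50 was the drug concentration (μM) reducing cell growth to 50% of untreated controls. Values are means of three determinations. The P388/AMSA subline carries a structurally altered topoisomerase II.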

Nucleic Acid = experiment: Binding constant to poly[d(A-T)] by displacement of ethidium bromide; format: nucleic-acid assay
[4] = Percentage increase in lifespan with compound after treating wild-type P388 murine leukemia cells with optimal dose; format: functional, Mus musculus
Summary of the method: (§3)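 Mice bearing wild-type P388 leukemia, 10^6 cells inoculated intraperitoneally; drug given ip in 0.1 mL 30% v/v EtOH/water on days 1, 5 and 9, starting 24 h after inoculation. ILS = percentage increase in lifespan of treated over untreated tumor-bearing mice at the optimal dose (mg/kg per day); >20% counted significant. Groups of 6 mice, tests in duplicate.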

[5] = Cytotoxicity measured on wild-type P388 murine leukemia cells; format: functional, cell-based; conditions: Mus musculus; summary of the method: as §2
P388 [6] = experiment: In vivo percentage increase in lifespan with compound after treating wild-type P388 murine leukemia cells with optimal dose; Not active; format: functional, organism-based; conditions: Mus musculus
P388 [7] = experiment: Inhibitory activity against P388 murine leukemia cell which is topoisomerase II enzyme and resistant to classical topo II Inhibitors; format: functional, cell-based; conditions: Mus musculus; summary of the method: as §2
[8] = In vivo optimal dose administered intraperitoneally to wild-type P388 murine leukemia cells; format: functional, Mus musculus; summary of the method: as §1
[9] = In vivo percentage increase in lifespan with compound after treating wild-type P388 murine leukemia cells with optimal dose; format: functional, Mus musculus; summary of the method: as §3

Rm [1] | Log K (Nucleic Acid) | IC50 (P388 [7]) [nM] | Compound | OD [2] [mg/kg] | IC50 (P388 [3]) [nM] | ILS [4] [%] | IC50 [5] [nM] | ILS (P388 [6]) | OD [8] [mg/kg] | ILS [9] [%]
-0.38 |  | 930 | CN(C)CCNC(=O)c1cccc2c1Oc1ncccc1O2 | 65 |  |  | 830 | inactive |  | 
-0.49 | 4.73 |  | CN(C)CCNC(=O)c1cccc2c1Oc1cccnc1O2 | 100 |  |  | 8000 | inactive |  | 
0.18 | 5.34 |  | CN(C)CCNC(=O)c1cccc2c1Oc1ccc(Br)cc1O2 | 100 |  |  | 1900 | inactive |  | 
0.2 | 5.11 |  | Cc1ccc2c(c1)Oc1cccc(C(=O)NCCN(C)C)c1O2 | 45 |  |  | 3300 | inactive |  | 
0.11 | 4.84 |  | CN(C)CCNC(=O)c1ccc2c(c1)Oc1ccccc1O2 | 150 |  |  | 5800 | inactive |  | 
0.13 | 4.9 |  | CN(C)CCCCNC(=O)c1cccc2c1Oc1ccccc1O2 |  |  |  | > 20000 | inactive | 150 | 
0.1 | 5.11 |  | CN(C)CCNC(=O)c1cccc2c1Oc1ccc(Cl)cc1O2 | 100 |  |  | 1600 | inactive |  | 
-0.2 | 5.06 |  | CN(C)CCNC(=O)c1cccc2c1Oc1cccc([N+](=O)[O-])c1O2 | 150 |  |  | 2500 | inactive |  | 
-0.68 | 4.48 |  | CN(C)CCNC(=O)c1cccc2c1Oc1c(cccc1C(=O)NCCN(C)C)O2 | 100 |  |  | 720 | inactive |  | 
-1.21 | 6.81 |  | CN(C)CCNC(=O)c1ccc2c(c1)Oc1ccc(C(=O)NCCN(C)C)cc1O2 | 225 |  |  | > 10000 | inactive |  | 
0.18 | 5.35 |  | CN(C)CCNC(=O)c1cccc2c1Oc1cc(Br)ccc1O2 | 150 |  |  | 3000 | inactive |  | 
-0.19 | 5.18 |  | COc1cccc2c1Oc1cccc(C(=O)NCCN(C)C)c1O2 | 100 |  |  | 1600 | inactive |  | 
-0.28 | 5.11 |  | CN(C)CCNC(=O)c1cccc2c1Oc1c(cccc1[N+](=O)[O-])O2 | 20 | 450 |  | 32 | inactive |  | 
0.14 | 5.26 |  | Cc1cccc2c1Oc1cccc(C(=O)NCCN(C)C)c1O2 | 45 |  |  | 2100 | inactive |  | 
-0.16 | 5.37 |  | CN(C)CCNC(=O)c1cc([N+](=O)[O-])cc2c1Oc1ccccc1O2 | 225 |  |  | 1700 | inactive |  | 
0.21 | 5.15 |  | CN(C)CCNC(=O)c1cccc2c1Oc1cccc(Cl)c1O2 | 100 |  |  | 1300 | inactive |  | 
0.25 |  | 830 | CN(C)CCNC(=O)c1cccc2c1Oc1cc(Cl)c(Cl)cc1O2 | 150 |  |  | 5130 | inactive |  | 

Compound | Rm [1] | Log K (Nucleic Acid) | IC50 (P388 [7]) [nM] | OD [2] [mg/kg] | IC50 (P388 [3]) [nM] | ILS [4] [%] | IC50 [5] [nM] | ILS (P388 [6]) | OD [8] [mg/kg] | ILS [9] [%]
COc1cccc2c1Oc1c(cccc1C(=O)NCCN(C)C)O2 | -0.02 | 5.55 |  | 45 | 520 | 45 | 380 |  |  | 
CN(C)CCNC(=O)c1cccc2c1Oc1c(Br)cccc1O2 | -0.01 | 5.23 |  | 100 | 730 | 154 | 210 |  |  | 
CN(C)CCNC(=O)c1cccc2c1Oc1cc([N+](=O)[O-])ccc1O2 | -0.14 | 5.64 |  | 150 |  | 96 | 3700 |  |  | 
CN(C)CCNC(=O)c1cccc2c1Oc1c(Cl)cccc1O2 | -0.01 | 5.48 |  | 100 | 2600 | 106 | 230 |  |  | 
CN(C)CCNC(=O)c1cccc2c1Oc1ccccc1O2 | 0.01 | 5.05 |  |  | 1800 |  | 3000 |  | 150 | 76
Cc1cccc2c1Oc1c(cccc1C(=O)NCCN(C)C)O2 | 0.09 | 5.28 |  | 100 | 7700 | 144 | 250 |  |  | 
CN(C)CCNC(=O)c1cccc2c1Oc1ccc([N+](=O)[O-])cc1O2 | -0.14 | 5.64 |  | 150 |  | 96 | 6000 |  |  | 
